Source: ChEMBL document CHEMBL3421570, “Combinatorial Libraries As a Tool for the Discovery of Novel, Broad-Spectrum Antibacterial Agents Targeting the ESKAPE Pathogens” (J Med Chem, 2015)
pIC50: −log10 of the molar value. Values after ≈ are worked out from the molar mass of the structure shown. Active and inactive are the calls of the source. The rule behind the calls is not given here.

What was measured:
[1] = tested on: Pseudomonas aeruginosa; experiment: Antimicrobial activity against Pseudomonas aeruginosa assessed as inhibition of microbial growth at 45 uM after 24 hrs; assay type: functional, organism-based
Procedure, shortened: (§1)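 Broth microdilution single-concentration read: overnight cultures diluted 1:1000, compound in DMF (≤2.0%) added, 37°C for 24 h, growth inhibition scored visually by lack of turbidity; triplicate. Gram-positives grown in TSB, Gram-negatives in LB.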

[2] = tested on: Staphylococcus aureus; experiment: Antibiofilm activity against Staphylococcus aureus incubated for 24 hrs followed by biofilm resuspension in PBS and measured after 24 hrs; assay type: functional
Procedure, shortened: (§2)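 Biofilms grown 24 h in 96-well plates from overnight cultures standardized to OD600 0.5 in fresh medium (human serum only for S. aureus; TSB for Gram-positives, LB for Gram-negatives). Medium then replaced with fresh medium containing a concentration range above and below MIC, 37°C overnight. After 24 h biofilm resuspended in PBS, serially diluted, plated in duplicate, CFU counted after 24 h at 37°C. Activity relative to untreated; three technical replicates; MBEC50 reported.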

[3] = tested on: Enterococcus faecium; experiment: Induction of spontaneous mutation in Enterococcus faecium at 2 to 10 MIC; assay type: functional, organism-based
[4] = tested on: Enterobacter cloacae; experiment: Antibiofilm activity against Enterobacter cloacae incubated for 24 hrs followed by biofilm resuspension in PBS and measured after 24 hrs; assay type: functional; procedure, shortened: as §2
[5] = tested on: Staphylococcus aureus; experiment: Bactericidal activity against methicillin-resistant Staphylococcus aureus at MIC measured after drug wash out after 120 mins by time kill assay; assay type: functional
Procedure, shortened: (§3)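 MRSA from stationary phase was regrown 3 h in TSB and seeded at OD600 0.5. […] After 120 min, cells were centrifuged and washed, serially diluted and plated for CFU. Percent recovery is relative to no-drug controls.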

[6] = Selectivity index, ratio of IC50 for human A549 cells to MIC for Klebsiella pneumoniae
[7] = tested on: Enterobacter cloacae; experiment: Bactericidal activity against Enterobacter cloacae after 24 hrs; assay type: functional
[8] = tested on: Acinetobacter baumannii; experiment: Antimicrobial activity against Acinetobacter baumannii assessed as inhibition of microbial growth after 24 hrs; assay type: functional
Procedure, shortened: (§4)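 Broth microdilution against multidrug-resistant clinical ESKAPE isolates. Overnight cultures (TSB for Gram-positives, LB for Gram-negatives) diluted 1:1000 in fresh medium, compound in DMF (≤2.0% DMF) added at decreasing concentrations, 37°C.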

[9] = tested on: Enterococcus faecium; experiment: Antibiofilm activity against Enterococcus faecium incubated for 24 hrs followed by biofilm resuspension in PBS and measured after 24 hrs; assay type: functional; procedure, shortened: as §2
[10] = tested on: Acinetobacter baumannii; experiment: Ratio of MIC for Acinetobacter baumannii measured after 8 cycle passage to MIC for wild type Acinetobacter baumannii; assay type: functional
[11] = tested on: Acinetobacter baumannii; experiment: Antimicrobial activity against Acinetobacter baumannii assessed as inhibition of microbial growth at 45 uM after 24 hrs; assay type: functional, organism-based; procedure, shortened: as §1
[12] = tested on: Enterococcus faecium; experiment: Antimicrobial activity against Enterococcus faecium assessed as inhibition of microbial growth after 24 hrs; assay type: functional; procedure, shortened: as §4
[13] = tested on: Klebsiella pneumoniae; experiment: Antibiofilm activity against Klebsiella pneumoniae incubated for 24 hrs followed by biofilm resuspension in PBS and measured after 24 hrs; assay type: functional; procedure, shortened: as §2
[14] = Cytotoxicity against human A549 cells assessed as cell viability recovery at 45 uM after 48 hrs by MTT assay; assay type: cell-based; details: read-out: Activity
Procedure, shortened: (§5)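 A549 cells grown in F-12K with L-glutamine, 10% FBS, 1% penicillin-streptomycin, seeded at 1.0 × 10^5 ml−1, allowed to adhere 24 h (37°C, 5% CO2), then exposed to compound in 45% w/v (2-hydroxypropyl)-β-cyclodextrin vehicle for 48 h. MTT 4 h, formazan solubilized in DMSO, absorbance 540 nm. Percent recovery versus vehicle-only; IC50 derived; at least three independent experiments.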

[15] = Cytotoxicity against human A549 cells assessed as cell viability recovery up to 225 uM after 48 hrs by MTT assay; assay type: cell-based; details: read-out: Activity; procedure, shortened: as §5
[16] = tested on: Staphylococcus aureus; experiment: Antimicrobial activity against Staphylococcus aureus USA300 strain FPR3757 infected in mouse model of lethal peritonitis assessed as mouse survival at 2 uM, im dosed 1 hr post infection and measured after 5 days post infection; assay type: functional, organism-based
Procedure, shortened: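 Mice, six per group, infected i.p. with 1 × 10^8 CFU ml−1 S. aureus USA300 FPR3757 in PBS with 5% mucin. Compound given i.m. at 2 μM 1 h later; vehicle 45% w/v (2-hydroxypropyl)-β-cyclodextrin in water i.v.; vancomycin i.v. as control. Monitored twice daily for 5 days, pre-moribund animals euthanized. Survival compared by log-rank test.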

[17] = tested on: Staphylococcus aureus; experiment: Bactericidal activity against methicillin-resistant Staphylococcus aureus assessed as cell survival recovery at MIC measured after drug wash out after 120 mins by time kill assay; assay type: functional; procedure, shortened: as §3
[18] = Selectivity index, ratio of IC50 for human A549 cells to MIC for Staphylococcus aureus
[19] = tested on: Staphylococcus aureus; experiment: Ratio of MIC for Staphylococcus aureus measured after 8 cycle passage to MIC for wild type Staphylococcus aureus; assay type: functional
[20] = tested on: A549; experiment: Cytotoxicity against human A549 cells after 48 hrs by MTT assay; assay type: cell-based; details: A549, 48 h; procedure, shortened: as §5
[21] = tested on: Klebsiella pneumoniae; experiment: Antimicrobial activity against Klebsiella pneumoniae assessed as inhibition of microbial growth after 24 hrs; assay type: functional; procedure, shortened: as §4
[22] = tested on: Pseudomonas aeruginosa; experiment: Bactericidal activity against Pseudomonas aeruginosa after 24 hrs; assay type: functional
[23] = tested on: Klebsiella pneumoniae; experiment: Bactericidal activity against Klebsiella pneumoniae after 24 hrs; assay type: functional
[24] = tested on: Enterobacter cloacae; experiment: Antimicrobial activity against Enterobacter cloacae assessed as inhibition of microbial growth after 24 hrs; assay type: functional; procedure, shortened: as §4
[25] = tested on: Pseudomonas aeruginosa; experiment: Induction of spontaneous mutation in Pseudomonas aeruginosa at 2 to 10 MIC; assay type: functional, organism-based; details: 2 to 10 x MIC
[26] = tested on: Pseudomonas aeruginosa; experiment: Antibiofilm activity against Pseudomonas aeruginosa incubated for 24 hrs followed by biofilm resuspension in PBS and measured after 24 hrs; assay type: functional; procedure, shortened: as §2
[27] = tested on: Enterococcus faecium; experiment: Antimicrobial activity against Enterococcus faecium assessed as inhibition of microbial growth at 45 uM after 24 hrs; assay type: functional, organism-based; procedure, shortened: as §1
[28] = tested on: Enterobacter cloacae; experiment: Ratio of MIC for Enterobacter cloacae measured after 8 cycle passage to MIC for wild type Enterobacter cloacae; assay type: functional
[29] = tested on: Pseudomonas aeruginosa; experiment: Antimicrobial activity against Pseudomonas aeruginosa assessed as inhibition of microbial growth after 24 hrs; assay type: functional; procedure, shortened: as §4
[30] = tested on: Klebsiella pneumoniae; experiment: Induction of spontaneous mutation in Klebsiella pneumoniae at 2 to 10 MIC; assay type: functional, organism-based
[31] = tested on: Staphylococcus aureus; experiment: Bactericidal activity against Staphylococcus aureus after 24 hrs; assay type: functional
[32] = Selectivity index, ratio of IC50 for human A549 cells to MIC for Pseudomonas aeruginosa
[33] = tested on: Acinetobacter baumannii; experiment: Bactericidal activity against Acinetobacter baumannii after 24 hrs; assay type: functional
[34] = tested on: Acinetobacter baumannii; experiment: Induction of spontaneous mutation in Acinetobacter baumannii at 2 to 10 MIC; assay type: functional, organism-based
[35] = Induction of hemolysis in human RBC at 10 uM incubated for 15 mins; assay type: cell-based, Erythrocyte; details: red blood cells, read-out: Activity
Procedure, shortened: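 Human RBCs from whole blood, resuspended 20% v/v in HA buffer (NaCl, CaCl2), compound 10 μM, 15 min at 37°C. Centrifuged 5,500 g for 1 min, supernatant OD543 read. Percent hemolysis against DMF vehicle (0%) and 1.0% Triton X-100 (100%); triplicate.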

[36] = tested on: Enterobacter cloacae; experiment: Antimicrobial activity against Enterobacter cloacae assessed as inhibition of microbial growth at 45 uM after 24 hrs; assay type: functional, organism-based; procedure, shortened: as §1
[37] = tested on: Klebsiella pneumoniae; experiment: Ratio of MIC for Klebsiella pneumoniae measured after 8 cycle passage to MIC for wild type Klebsiella pneumoniae; assay type: functional
[38] = tested on: Staphylococcus aureus; experiment: Effect on bacterial density of methicillin-resistant Staphylococcus aureus at MIC measured over 2 hrs period by time kill assay; assay type: functional, organism-based
[39] = tested on: Staphylococcus aureus; experiment: Antimicrobial activity against Staphylococcus aureus assessed as inhibition of microbial growth after 24 hrs; assay type: functional; procedure, shortened: as §4
[40] = tested on: Enterobacter cloacae; experiment: Induction of spontaneous mutation in Enterobacter cloacae at 2 to 10 MIC; assay type: functional, organism-based
[41] = tested on: Acinetobacter baumannii; experiment: Antibiofilm activity against Acinetobacter baumannii incubated for 24 hrs followed by biofilm resuspension in PBS and measured after 24 hrs; assay type: functional; procedure, shortened: as §2
[42] = Selectivity index, ratio of IC50 for human A549 cells to MIC for Enterococcus faecium
[43] = Selectivity index, ratio of IC50 for human A549 cells to MIC for Acinetobacter baumannii
[44] = tested on: Klebsiella pneumoniae; experiment: Antimicrobial activity against Klebsiella pneumoniae assessed as inhibition of microbial growth at 45 uM after 24 hrs; assay type: functional, organism-based; procedure, shortened: as §1
[45] = tested on: Enterobacter cloacae; experiment: Antimicrobial activity against Enterobacter cloacae isolate 1446 assessed as inhibition of microbial growth in presence of 100 uM efflux pump inhibitor reserpine after 24 hrs; assay type: functional, organism-based
[46] = Selectivity index, ratio of IC50 for human A549 cells to MIC for Enterobacter cloacae
[47] = tested on: Enterococcus faecium; experiment: Bactericidal activity against Enterococcus faecium after 24 hrs; assay type: functional
[48] = tested on: Staphylococcus aureus; experiment: Antimicrobial activity against Staphylococcus aureus assessed as inhibition of microbial growth at 45 uM after 24 hrs; assay type: functional, organism-based; procedure, shortened: as §1
[49] = tested on: Staphylococcus aureus; experiment: Induction of spontaneous mutation in Staphylococcus aureus at 2 to 10 MIC; assay type: functional, organism-based
[50] = tested on: Staphylococcus aureus; experiment: Bactericidal activity against methicillin-resistant Staphylococcus aureus assessed as cell survival recovery at 2% measured after drug wash out after 120 mins by time kill assay; assay type: functional; procedure, shortened: as §3
[51] = tested on: Staphylococcus aureus; experiment: Induction of bacterial cell lysis in methicillin-resistant Staphylococcus aureus assessed as cell recovery at 2% by time kill assay; assay type: functional

CCCCCCCN1C(=N)N(CCCC[C@H]2CNC(=N)N2CCc2cccc(C(F)(F)F)c2)C[C@@H]1CC1CCCCC1
growth inhibition (GI) [1]: Active | MBEC50 [2]: 4.4 µM | Activity [3]: inactive | MBEC50 [4]: 15 µM | fold change (FC) [5]: 2.5 | Selectivity Index [6]: 43 | MBC90 [7]: 6.4 µM (≈ 3.78 µg/mL) | MIC [8]: 1.5 µM | MBEC50 [9]: 26 µM | Ratio [10]: <=8 | growth inhibition (GI) [11]: Active | MIC [12]: 1.5 µM | MBEC50 [13]: 4.8 µM | viability at 48 h, 45 µM [14]: > 60% | viability at 48 h [15]: ≥ 33% | Activity [16]: Active | Survival [17]: 0.2% | Selectivity Index [18]: 43 | Ratio [19]: 4 | pIC50 [20]: 4.18 | MIC [21]: 1.5 µM | MBC90 [22]: 14 µM (≈ 8.27 µg/mL) | MBC90 [23]: 2.2 µM (≈ 1.3 µg/mL) | MIC [24]: 1.5 µM | Activity [25]: inactive | MBEC50 [26]: 46 µM | growth inhibition (GI) [27]: Active | Ratio [28]: <=8 | MIC [29]: 1.5 µM | Activity [30]: inactive | MBC90 [31]: 3.3 µM (≈ 1.95 µg/mL) | Selectivity Index [32]: 43 | MBC90 [33]: 3.2 µM (≈ 1.89 µg/mL) | Activity [34]: inactive | hemolysis at 0.25 h, 10 µM [35]: 0.34% | growth inhibition (GI) [36]: Active | Ratio [37]: <=8 | Activity [38]: inactive | MIC [39]: 1.5 µM | Activity [40]: inactive | MBEC50 [41]: 13 µM | Selectivity Index [42]: 43 | Selectivity Index [43]: 43 | growth inhibition (GI) [44]: Active | growth inhibition (GI) [45]: Active | Selectivity Index [46]: 43 | MBC90 [47]: 3.3 µM (≈ 1.95 µg/mL) | growth inhibition (GI) [48]: Active | Activity [49]: inactive

CCCCCCCCCCCCOS(=O)(=O)[O-].[Na+] [SODIUM LAURYL SULFATE]
Survival [50]: 0% | Activity [51]: 52%
